In ChEMBL document CHEMBL3045553, “Isolation and antifungal activity of 4-phenyl-3-butenoic acid from Streptomyces koyangensis strain VK-A60” (2005):
The source made the active and inactive calls. The calls are words filed in the database; no cut-off is given here.

Tests used:
[1] = system: Colletotrichum orbiculare; experiment: […] antifungal activity against Colletotrichum orbiculare on […] assessed as inhibition of anthracnose development at 500 ug/mL; assay type: functional, organism-based
[2] = system: Pyricularia grisea; experiment: Antifungal activity against Magnaporthe grisea assessed as inhibition of microbial growth by microtiter broth dilution method; assay type: functional
How it was run: (§1)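 24-well broth dilution. 10 µL of spore or cell suspension went into 1 mL potato dextrose broth or nutrient broth. Bacterial inoculum was 10⁴ CFU/mL. Compound was dissolved in methanol and tested at 0–100 μg/mL. Plates were incubated at 22–28 °C for 2–5 days against a compound-free growth control. MIC was the lowest concentration showing no growth.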

[3] = system: Pectobacterium carotovorum subsp. carotovorum; experiment: Antibacterial activity against Pectobacterium carotovorum subsp. carotovorum assessed as inhibition of microbial growth by microtiter broth dilution method; assay type: functional
How it was run: (§2)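 Broth microdilution in 24-well plates. Inoculum of 10⁴ CFU/mL, 10 µL per well, in 1 mL potato dextrose broth or nutrient broth. Compound in methanol, 0–100 µg/mL. Incubated at 22–28 °C for 2–5 days and compared with a compound-free growth control. MIC is the lowest concentration showing no growth.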

[4] = system: Fusarium oxysporum f. sp. lycopersici; experiment: Antifungal activity against Fusarium oxysporum f. sp. lycopersici assessed as inhibition of microbial growth by microtiter broth dilution method; assay type: functional
How it was run: (§3)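 Spore or zoospore suspension, 10 µL, added to wells of a 24-well dish holding 1 mL potato dextrose broth or nutrient broth. Compound dissolved in methanol and tested over 0–100 µg/mL. Plates held at 22–28 °C and read after 2–5 days against an untreated inoculated control. MIC is the lowest concentration with no visible growth.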

[5] = system: Colletotrichum orbiculare; experiment: […] antifungal activity against Colletotrichum orbiculare on two-leaf stage cucumber plant assessed as inhibition of anthracnose development at 100 ug/mL; assay type: functional, organism-based
How it was run: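 Cucumber cv. Baekrokdadaki grown at 28 ± 2 °C. Compound in methanol, diluted in 0.1% Tween 20 to 10–500 µg/mL, sprayed on primary leaves 1 day before inoculation. Inoculum was 10⁶ conidia/mL in 0.05% Tween 20, followed by 24 h in a dew chamber at 28 °C. Lesions/cm² on secondary leaves counted at day 6. 6 plants/treatment, 3 replicates; Tween-only control.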

[6] = system: Candida albicans; experiment: Antifungal activity against Candida albicans assessed as inhibition of microbial growth by microtiter broth dilution method; assay type: functional; how it was run: as §2
[7] = system: Saccharomyces cerevisiae; experiment: Antifungal activity against Saccharomyces cerevisiae assessed as inhibition of microbial growth by microtiter broth dilution method; assay type: functional; how it was run: as §2
[8] = system: Bacillus subtilis; experiment: Antibacterial activity against Bacillus subtilis subsp. subtilis assessed as inhibition of microbial growth by microtiter broth dilution method; assay type: functional; how it was run: as §2
[9] = system: Cladosporium cucumerinum; experiment: Antifungal activity against Cladosporium cucumerinum assessed as inhibition of microbial growth by microtiter broth dilution method; assay type: functional; how it was run: as §3
[10] = system: Ralstonia solanacearum; experiment: Antibacterial activity against Ralstonia solanacearum assessed as inhibition of microbial growth by microtiter broth dilution method; assay type: functional; how it was run: as §1
[11] = system: Sclerotinia sclerotiorum; experiment: Antifungal activity against Sclerotinia sclerotiorum assessed as inhibition of microbial growth by microtiter broth dilution method; assay type: functional; how it was run: as §3
[12] = system: Rhizoctonia solani; experiment: Antifungal activity against Rhizoctonia solani assessed as inhibition of microbial growth by microtiter broth dilution method; assay type: functional; how it was run: as §3
[13] = system: Colletotrichum orbiculare; experiment: Antifungal activity against Colletotrichum orbiculare assessed as inhibition of microbial growth by microtiter broth dilution method; assay type: functional; how it was run: as §3
[14] = system: Phytophthora capsici; experiment: Antifungal activity against Phytophthora capsici assessed as inhibition of microbial growth by microtiter broth dilution method; assay type: functional; how it was run: as §3
[15] = system: Botrytis cinerea; experiment: Antifungal activity against Botryotinia fuckeliana assessed as inhibition of microbial growth by microtiter broth dilution method; assay type: functional; how it was run: as §3
[16] = system: Globisporangium ultimum; experiment: Antifungal activity against Pythium ultimum assessed as inhibition of microbial growth by microtiter broth dilution method; assay type: functional; how it was run: as §3
[17] = system: Xanthomonas vesicatoria; experiment: Antibacterial activity against Xanthomonas vesicatoria assessed as inhibition of microbial growth by microtiter broth dilution method; assay type: functional; how it was run: as §2
[18] = system: Ilyonectria destructans; experiment: Antifungal activity against Ilyonectria radicicola assessed as inhibition of microbial growth by microtiter broth dilution method; assay type: functional; how it was run: as §3
[19] = system: Alternaria mali; experiment: Antifungal activity against Alternaria mali assessed as inhibition of microbial growth by microtiter broth dilution method; assay type: functional; how it was run: as §3

| SMILES | inhibition [1] | MIC [2] | MIC [3] | MIC [4] | inhibition [5] | MIC [6] | MIC [7] | MIC [8] | MIC [9] | MIC [10] | MIC [11] | MIC [12] | MIC [13] | MIC [14] | MIC [15] | MIC [16] | MIC [17] | MIC [18] | MIC [19] |
| --- | --- | --- | --- | --- | --- | --- | --- | --- | --- | --- | --- | --- | --- | --- | --- | --- | --- | --- | --- |
| N#Cc1c(Cl)c(Cl)c(Cl)c(C#N)c1Cl | Active |  |  |  |  |  |  |  |  |  |  |  |  |  |  |  |  |  |  |
| O=C(O)C/C=C/c1ccccc1 | Active | 10 µg/mL | 1 µg/mL | > 100 µg/mL | Active | > 100 µg/mL | > 100 µg/mL | 3 µg/mL | 30 µg/mL | 0.5 µg/mL | > 100 µg/mL | 30 µg/mL | 3 µg/mL | 30 µg/mL | > 100 µg/mL | 0.5 µg/mL | 10 µg/mL | 30 µg/mL | 30 µg/mL |
